The record followed here is ChEMBL document CHEMBL1157854, “In-vivo analgesic and anti-inflammatory activities of newly synthesized benzimidazole derivatives” (2010).

Structures are written as SMILES.

Test [1] concerns Rattus norvegicus. The test is described as follows: Antiinflammatory activity in albino rat assessed as inhibition of carrageenan-induced paw oedema at 100 mg/kg, po measured after 60 mins of carrageenan challenge relative to control. Type of test: functional. The note with it: 1 h. The method in brief:
(§1)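 Rat hind paw oedema induced by 0.1 mL 1% carrageenan injected subplantar into the right hind paw. Paw volume measured plethysmographically before carrageenan and at 30, 60, 120 and 180 min after. Percent oedema inhibition calculated versus a saline control group. Six animals per group, mean ± SE; one-way ANOVA with Tukey–Kramer test, p < 0.01.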

Another test deals with Mus musculus. The test is described as follows: Analgesic activity in Swiss albino mouse assessed as protection against acetic acid-induced writhing at 100 mg/kg, po administered 1 hr prior to acetic acid challenge relative to control measured after 3 hrs. Type of test: functional. The method in brief:
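Swiss albino mice (20–25 g), six per group. Baseline writhes counted over 20 min starting 5 min after ip 0.6% acetic acid (10 ml/kg); the same mice were dosed orally the next day, 1 h before acetic acid, and writhes counted again. Protection = (1 − […]) × 100. Mean ± SE; one-way ANOVA with Tukey–Kramer test, p < 0.01.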
Background: An intraperitoneal irritant provokes the stretching counted in writhing tests.

For test [2], the system named is Rattus norvegicus. Kind of test: Antiinflammatory activity in albino rat assessed as inhibition of carrageenan-induced paw oedema at 100 mg/kg, po measured after 120 mins of carrageenan challenge relative to control. To be noted: 2 h. Type of test: functional. The method in brief:
as §1

For test [3], the system named is Rattus norvegicus. The test is described as follows: Antiinflammatory activity in albino rat assessed as inhibition of carrageenan-induced paw oedema at 100 mg/kg, po measured after 180 mins of carrageenan challenge relative to control. The test is classed as functional. To be noted: 3 h. The essentials: as §1
In general terms: The carrageenan paw model is a standard test of acute inflammation.

In test [4] the test system is Rattus norvegicus. The test is described as follows: Antiinflammatory activity in albino rat assessed as inhibition of carrageenan-induced paw oedema at 100 mg/kg, po measured after 30 mins of carrageenan challenge relative to control. The test is classed as functional. The note with it: 0.5 h. The method in brief: as §1
For test [5], the species on record is Rattus norvegicus. The test is described as follows: animal or person. To be noted: albino, po, 0.5 h, read-out: INH.
The species named for test [6] is Rattus norvegicus. Kind of test: animal or person. The note with it: albino, po, 1 h, read-out: INH.
For test [7], the species on record is Rattus norvegicus. Kind of test: animal or person. The note with it: albino, po, 2 h, read-out: INH.
For test [8], the species on record is Rattus norvegicus. The test is described as follows: animal or person. To be noted: albino, po, 3 h, read-out: INH.

In the case of `Clc1cccc(NCc2nc3ccccc3[nH]2)c1`, the inhibition in vivo at 100 mg/kg in the test on Rattus norvegicus [1] was 26.6%; in the test on Rattus norvegicus [2] it was 41.1%; in the test on Rattus norvegicus [3], 44.4%; in the test with Rattus norvegicus [4] it was 15.3%. In the test with Mus musculus, the Activity is listed as 81.33%.

`O=[N+]([O-])c1ccc2nc(CNc3ccc(Br)cc3)[nH]c2c1`: the inhibition in vivo at 100 mg/kg turned out to be 20% in the test with Rattus norvegicus [1], 23.5% with Rattus norvegicus [2], 22.2% in the test with Rattus norvegicus [3] and 15.3% with Rattus norvegicus [4]. Besides, the Activity in the test on Mus musculus stood at 79%.

As for `Brc1ccc2nc(CNc3ccccc3)[nH]c2c1`, the inhibition in vivo at 100 mg/kg in the test with Rattus norvegicus [1] stood at 26.6%; in the test on Rattus norvegicus [2], 29.4%; with Rattus norvegicus [3] it was 22.2%; with Rattus norvegicus [4], 7.6%. The Activity in the test on Mus musculus came to 80%.

Consider `Brc1ccc(NCc2nc3ccc(Br)cc3[nH]2)cc1`, for which the inhibition in vivo at 100 mg/kg with Rattus norvegicus [1] was determined as 20%; with Rattus norvegicus [2] it was 23.5%; in the test on Rattus norvegicus [3], 16.6%. Further, the Activity in the test with Mus musculus is given as 85.66%.

As to `COc1ccc(NCc2nc3ccc(Br)cc3[nH]2)cc1`, the inhibition in vivo at 100 mg/kg in the test on Rattus norvegicus [1] was 13.3%; in the test with Rattus norvegicus [2] it was 17.6%; with Rattus norvegicus [3] it was 12.5%. Besides, the Activity in the test with Mus musculus was 83.33%.

`Cc1ccc(NCc2nc3ccc(Br)cc3[nH]2)cc1`: the inhibition in vivo at 100 mg/kg with Rattus norvegicus [1] is 20%; with Rattus norvegicus [2], 23.5%; in the test on Rattus norvegicus [3], 16.6%; with Rattus norvegicus [4], 7.6%. In addition, the Activity in the test with Mus musculus amounted to 88%.

Regarding `COc1ccc(NCc2nc3ccccc3[nH]2)cc1`, the inhibition in vivo at 100 mg/kg was determined as 26.6% in the test on Rattus norvegicus [1], 29.4% with Rattus norvegicus [2], 33.3% with Rattus norvegicus [3] and 7.6% with Rattus norvegicus [4]. The Activity in the test with Mus musculus is reported as 83.33%.

As for `Clc1ccccc1NCc1nc2ccc(Br)cc2[nH]1`, the figures for the inhibition in vivo at 100 mg/kg in the test on Rattus norvegicus [1], in the test on Rattus norvegicus [2] and in the test with Rattus norvegicus [3] were 20%, 23.5% and 22.2%, respectively. In the test with Mus musculus, the Activity is given as 80%.

In the case of `Clc1cccc(NCc2nc3ccc(Br)cc3[nH]2)c1`, the inhibition in vivo at 100 mg/kg amounted to 26.6% in the test on Rattus norvegicus [1], 17.6% in the test on Rattus norvegicus [2], 16.6% in the test with Rattus norvegicus [3] and 7.6% in the test with Rattus norvegicus [4]. Moreover, in the test on Mus musculus, the Activity turned out to be 89%.

In the case of `c1ccc(NCc2nc3ccccc3[nH]2)cc1`, the inhibition in vivo at 100 mg/kg with Rattus norvegicus [1] turned out to be 26.6%; with Rattus norvegicus [2], 41.1%; with Rattus norvegicus [3], 38.8%; with Rattus norvegicus [4], 7.6%. In addition, the Activity in the test with Mus musculus was 72.33%.

As to `CS(=O)(=O)Nc1ccc([N+](=O)[O-])cc1Oc1ccccc1` [NIMESULIDE], the inhibition in vivo at 50 mg/kg in the test listed under Rattus norvegicus [5] amounted to 15.3%; in the test filed under Rattus norvegicus [6] it was 26.6%; in the test listed under Rattus norvegicus [7], 41.1%; in the test listed under Rattus norvegicus [8], 44.4%.
